Measurements reported in ChEMBL document CHEMBL2407003, “Effects of (-)-epicatechin and derivatives on nitric oxide mediated induction of mitochondrial proteins” (Bioorg Med Chem Lett, 2013).
The source made the active and inactive calls. No cut-off for these calls is given here.

Experiments:
[1] = Upregulation of mitochondrial complex-2 expression in BCAEC at EC50 after 48 hrs by Western blot analysis in presence of L-NAME; assay type: functional; conditions: Bos taurus
[2] = Upregulation of mitochondrial complex-2 expression in BCAEC at EC50 after 48 hrs by Western blot analysis relative to control; assay type: functional; conditions: Bos taurus
[3] = biological target: T1, Citrate synthase, mitochondrial (Bos taurus) (UniProt Q29RK1); assay: Induction of citrate synthase activity in BCAEC at EC50 after 48 hrs in presence of L-NAME
T1 sequence (whole entry): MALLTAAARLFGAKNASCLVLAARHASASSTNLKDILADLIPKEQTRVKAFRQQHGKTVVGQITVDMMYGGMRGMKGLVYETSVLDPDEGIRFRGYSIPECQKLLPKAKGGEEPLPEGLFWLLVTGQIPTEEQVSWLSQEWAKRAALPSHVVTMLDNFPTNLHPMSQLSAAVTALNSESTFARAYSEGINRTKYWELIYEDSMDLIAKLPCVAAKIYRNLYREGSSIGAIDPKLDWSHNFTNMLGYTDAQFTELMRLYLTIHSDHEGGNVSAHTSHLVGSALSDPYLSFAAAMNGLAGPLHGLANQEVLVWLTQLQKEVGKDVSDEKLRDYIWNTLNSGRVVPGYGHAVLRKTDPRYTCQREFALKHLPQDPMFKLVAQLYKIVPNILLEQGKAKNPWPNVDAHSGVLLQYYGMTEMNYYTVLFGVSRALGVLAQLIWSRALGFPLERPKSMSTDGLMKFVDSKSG

[4] = Upregulation of mitochondrial complex-1 expression in BCAEC at 100 nmol/L after 48 hrs by Western blot analysis; assay type: functional; conditions: Bos taurus
[5] = Upregulation of porin expression in BCAEC at EC50 after 48 hrs by Western blot analysis; assay type: functional; conditions: Bos taurus
[6] = Upregulation of porin expression in BCAEC at EC50 after 48 hrs by Western blot analysis in presence of L-NAME; assay type: functional; conditions: Bos taurus
[7] = Upregulation of mitochondrial complex-1 expression in BCAEC at EC50 after 48 hrs by Western blot analysis relative to control; assay type: functional; conditions: Bos taurus
[8] = Upregulation of TFAM expression in BCAEC at EC50 after 48 hrs by Western blot analysis in presence of L-NAME; assay type: functional; conditions: Bos taurus
Nitric oxide synthase 3 = biological target: T2, Nitric oxide synthase 3 (Bos taurus, UniProt P29473); assay: Activation of eNOS in BCAEC assessed as increase in nitric oxide level after 10 mins by fluorometric analysis
T2 sequence (P29473 whole entry): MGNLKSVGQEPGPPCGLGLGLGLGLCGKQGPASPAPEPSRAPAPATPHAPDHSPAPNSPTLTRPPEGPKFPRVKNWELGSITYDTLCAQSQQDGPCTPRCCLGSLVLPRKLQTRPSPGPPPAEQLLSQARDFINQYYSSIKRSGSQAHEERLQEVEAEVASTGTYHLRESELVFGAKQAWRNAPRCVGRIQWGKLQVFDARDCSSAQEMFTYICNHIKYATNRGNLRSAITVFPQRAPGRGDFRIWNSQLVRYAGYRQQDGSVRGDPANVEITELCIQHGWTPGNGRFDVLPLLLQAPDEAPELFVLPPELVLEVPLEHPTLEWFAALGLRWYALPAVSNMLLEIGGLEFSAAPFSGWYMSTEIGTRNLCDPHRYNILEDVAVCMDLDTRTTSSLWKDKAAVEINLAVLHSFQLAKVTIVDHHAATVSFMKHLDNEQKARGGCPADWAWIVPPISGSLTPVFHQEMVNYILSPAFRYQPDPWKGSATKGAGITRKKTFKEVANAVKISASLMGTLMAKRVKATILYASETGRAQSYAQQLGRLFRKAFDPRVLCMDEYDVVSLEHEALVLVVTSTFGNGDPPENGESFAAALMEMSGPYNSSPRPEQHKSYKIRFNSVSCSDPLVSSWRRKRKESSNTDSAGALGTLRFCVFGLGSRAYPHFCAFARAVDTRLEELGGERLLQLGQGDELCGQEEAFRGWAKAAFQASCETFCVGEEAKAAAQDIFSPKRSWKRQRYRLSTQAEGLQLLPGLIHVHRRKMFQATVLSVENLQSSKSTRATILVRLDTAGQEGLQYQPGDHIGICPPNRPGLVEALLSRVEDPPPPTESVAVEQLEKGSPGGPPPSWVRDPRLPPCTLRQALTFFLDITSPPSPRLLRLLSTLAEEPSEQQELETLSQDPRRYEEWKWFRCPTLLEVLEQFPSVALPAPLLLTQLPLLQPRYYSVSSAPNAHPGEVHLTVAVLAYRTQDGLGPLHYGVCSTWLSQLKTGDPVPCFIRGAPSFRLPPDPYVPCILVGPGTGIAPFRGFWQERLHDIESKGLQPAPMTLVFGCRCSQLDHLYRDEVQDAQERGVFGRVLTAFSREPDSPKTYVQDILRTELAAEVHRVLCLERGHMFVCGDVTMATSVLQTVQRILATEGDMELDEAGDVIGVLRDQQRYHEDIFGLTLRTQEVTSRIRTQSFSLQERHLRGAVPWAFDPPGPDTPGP
How it was run: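 Bovine coronary artery endothelial cells, in triplicate, were exposed to a range of concentrations of each compound. Medium was collected 10 min after treatment, and NO was quantified as nitrite/nitrate with a commercial kit. Sigmoidal concentration-response curves were fitted to the triplicate means to give EC50.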

[9] = Upregulation of mitofilin expression in BCAEC at EC50 after 48 hrs by Western blot analysis in presence of L-NAME; assay type: functional; conditions: Bos taurus
[10] = Upregulation of TFAM expression in BCAEC at EC50 after 48 hrs by Western blot analysis; assay type: functional; conditions: Bos taurus
[11] = biological target: T1, Citrate synthase, mitochondrial (Bos taurus); assay: Induction of citrate synthase activity in BCAEC at EC50 after 48 hrs relative to control
[12] = Upregulation of mitochondrial complex-1 expression in BCAEC at EC50 after 48 hrs by Western blot analysis in presence of L-NAME; assay type: functional; conditions: Bos taurus
[13] = Upregulation of mitofilin expression in BCAEC at EC50 after 48 hrs by Western blot analysis; assay type: functional; conditions: Bos taurus
[14] = Upregulation of mitochondrial complex-1 expression in BCAEC at 0.01 nmol/L after 48 hrs by Western blot analysis; assay type: functional; conditions: Bos taurus

Compound | Activity [1] | Activity [2] | Activity [3] | Activity [4] | Activity [5] | Activity [6] | Activity [7] | Activity [8] | EC50 (Nitric oxide synthase 3) | Activity [9] | Activity [10] | Activity [11] | Activity [12] | Activity [13] | Activity [14]
Oc1cc(O)c2c(c1)O[C@H](c1ccc(O)c(O)c1)[C@H](O)C2 [(-)-EPICATECHIN] | inactive | 25% | inactive | Active | inactive | inactive | 20% | inactive | 2 nM | inactive | Active | 30% | inactive | Active | –
CC(=O)Oc1cc(OC(C)=O)c2c(c1)O[C@H](c1ccc(OC(C)=O)c(OC(C)=O)c1)[C@H](OC(C)=O)C2 [EPICATECHIN PENTAACETATE] | inactive | 25% | inactive | – | Active | inactive | 60% | inactive | 0.006 nM | inactive | Active | 30% | inactive | Active | Active
CCOc1cc([C@H]2Oc3cc(O)cc(O)c3C[C@H]2O)ccc1O | inactive | – | inactive | – | Active | inactive | inactive | – | 1 nM | inactive | – | 30% | inactive | – | –
